The subject of data set [1] is THP-1. As to the kind of experiment: Immunomodulatory activity in human THP1 cells assessed as reduction in LPS-induced IL-8 production. The class given is functional, cell-based. The method, boiled down: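 Human promyeloid THP-1 cells were stimulated with lipopolysaccharide to induce IL-8 synthesis, and inhibition of IL-8 production by the test compound was measured.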

The nature of data set [2]: Lipophilicity, logP of compound. The class given is physicochemical. Particulars: octanol/water.
Data set [3] can be described thus: Inhibition of collagenase (unknown origin) transfected in human HeLa cells by luciferase reporter gene assay. The class given is cell-based. For orientation: In a reporter assay the amount or activity of a reporter protein is the signal.
Another data set relates to HeLa. In words: Inhibition of collagenase (unknown origin) transfected in human HeLa cells by luciferase reporter gene assay relative to control. Format: cell-based.
Data set [4] concerns THP-1. In words: Immunomodulatory activity in human THP1 cells assessed as reduction in LPS-induced IL-8 production relative to control. The class given is functional.

The term IC50 denotes the concentration at which inhibition is half-maximal. By logP is commonly meant a log measure of how a compound divides between an organic and an aqueous phase. For orientation: EC50 means the midpoint of the concentration-response curve. Read a low EC50 as a more potent agent. As a reminder, the Emax is the size of the effect at its maximum, as opposed to the concentration needed.

Take `CCSC[C@@](O)([C@@H](Nc1cc(F)cc2[nH]c(=O)ccc12)c1ccc(OC)c(F)c1Cl)C(F)(F)F`: in the data set on THP-1 [1], the IC50 is 1.58 nM. In data set [2], this molecule registered a logP of 4.3. In data set [3], this molecule gave an EC50 of 3.16 nM. Moreover, the Emax in the data set on HeLa is 92%; with THP-1 [4], 93%.

With `CCSC[C@@](O)([C@@H](Nc1cccc2nc(C)ccc12)c1ccc(Cl)c(F)c1OC)C(F)(F)F`, in the data set with THP-1 [1], the IC50 was 1.58 nM. For the same molecule, the logP in data set [2] worked out at 5.3. In addition, the midpoint of the response in data set [3], the EC50, lay at 1.26 nM. Moreover, the Emax turned out to be 66% in the data set on HeLa and 82% in the data set on THP-1 [4].

Turning to `COc1ccc([C@H](Nc2cccc3nc(C)ccc23)[C@](O)(CN(C)C)C(F)(F)F)c(Cl)c1F`, in the data set on THP-1 [1], the IC50 is 5.01 nM. Besides, the logP in data set [2] was determined as 5.3. Further, the EC50 in data set [3] is 39.8 nM. Further, the Emax with HeLa was found to be 66%; in the data set on THP-1 [4] it was 77%.

As to `COc1ccc([C@H](Nc2cccc3nc(C)ccc23)[C@](O)(CSC)C(F)(F)F)c(Cl)c1F`, the half-maximal inhibitory concentration (IC50) in the data set with THP-1 [1] is 0.126 nM. In data set [2], this molecule had a logP of 4.5. The EC50 in data set [3] was 0.251 nM. The values for the Emax with HeLa and with THP-1 [4] were 89% and 98%, respectively.

As for `COc1ccc([C@H](Nc2cccc3nc(C)ccc23)[C@](O)(CC#N)C(F)(F)F)c(Cl)c1F`, the IC50 in the data set on THP-1 [1] is 1.26 nM. In addition, the logP in data set [2] was determined as 3.4. The same molecule gave a half-maximal effective concentration (EC50) in data set [3] of 1.58 nM. The Emax came to 80% in the data set on HeLa and 83% in the data set with THP-1 [4].

Take `CCSC[C@@](O)([C@@H](Nc1cccc2nc(C)ccc12)c1ccc(OC)cc1F)C(F)(F)F`: the IC50 in the data set on THP-1 [1] is 5.01 nM. In data set [2], this molecule had a logP of 4.4. A half-maximal effect in data set [3] (EC50) was put at 5.01 nM. The Emax worked out at 63% with HeLa and 85% with THP-1 [4].

As to `CC[C@H]1c2c(cc(F)c(F)c2O)[C@H](Nc2cccc3[nH]c(=O)ccc23)[C@@](O)(C(F)(F)F)C1OC` (stereo not given in full), in the data set with THP-1 [1], the IC50 is 6.31 nM. The molecule further returned a logP in data set [2] of 3.1. Besides, the EC50 in data set [3] was 10 nM. The Emax with HeLa turned out to be 29%; in the data set with THP-1 [4] it was 78%.

In the case of `CCSC[C@@](O)([C@@H](Nc1cccc2nc(C)ccc12)c1cccc(F)c1OC)C(F)(F)F`, in the data set on THP-1 [1], the IC50 is 2 nM. In data set [2], this molecule showed a logP of 4.6. Moreover, the midpoint of the response in data set [3], the EC50, lay at 10 nM. Besides, the Emax with HeLa is 47%; in the data set on THP-1 [4], 69%.

Consider `COc1ccc([C@H](Nc2cc(F)cc3[nH]c(=O)ccc23)[C@](O)(CN(C)C)C(F)(F)F)c(Cl)c1F`, for which the IC50 in the data set with THP-1 [1] was 7.94 nM. In data set [2], the logP was 4.4. The molecule further showed a half-maximal effective concentration (EC50) in data set [3] of 3.98 nM. The Emax is 62% with HeLa and 109% in the data set with THP-1 [4].

Take `CCSC[C@@](O)([C@@H](Nc1cccc2nc(C)ccc12)c1ccc(F)cc1OC)C(F)(F)F`: the IC50 with THP-1 [1] is 5.01 nM. The logP in data set [2] was 4.4. This molecule also gave an EC50 in data set [3] of 10 nM. Further, the maximum response (Emax) is 72% with HeLa and 78% in the data set on THP-1 [4].

Take `CCSC[C@@](O)([C@@H](Nc1cccc2nc(C)ccc12)c1ccc(OC)c(F)c1)C(F)(F)F`: the IC50 in the data set with THP-1 [1] is 5.01 nM. The logP in data set [2] is 4.1. This molecule also had an EC50 in data set [3] of 6.31 nM. Moreover, the results for the Emax in the data set on HeLa and in the data set with THP-1 [4] were 77% and 82%, respectively.

With `CCSC[C@@](O)([C@@H](Nc1cccc2nc(C)ccc12)c1ccc(OC)cc1)C(F)(F)F`, the IC50 in the data set on THP-1 [1] is 6.31 nM. In data set [2], this molecule came in with a logP of 4.2. This molecule had an EC50 in data set [3] of 10 nM. The Emax in the data set on HeLa came to 70%; with THP-1 [4], 86%.

Regarding `CCSC[C@@](O)([C@@H](Nc1cccc2nc(C)ccc12)c1ccc(OC)c(F)c1Cl)C(F)(F)F`, the IC50 with THP-1 [1] was 0.158 nM. Also, the logP in data set [2] worked out at 4.9. Further, the EC50 in data set [3] is 0.631 nM. Also, the maximum response (Emax) in the data set with HeLa turned out to be 87%; in the data set on THP-1 [4] it was 91%.

Take `CCSC[C@@](O)([C@@H](Nc1cccc2nc(C)ccc12)c1ccc(C)cc1)C(F)(F)F`: the IC50 in the data set with THP-1 [1] was 2.51 nM. Further, the logP in data set [2] came to 4.8. Also, in data set [3], the concentration for a half-maximal effect (EC50) was 12.6 nM. Moreover, the results for the Emax in the data set with HeLa and in the data set on THP-1 [4] were 66% and 87%, respectively.

(Values after ChEMBL document CHEMBL4622936, “Discovery of the potent non-steroidal glucocorticoid receptor modulator BAY 1003803 as clinical candidate” (Bioorg Med Chem Lett, 2020).)
